Rows were chosen to be rich in hits. Some 2.9% of all compounds tested hit in one or more screens of this group.
TRPC6 inhibitor: mouse TRPC6 channel inhibition | HEK293-TRPC6, membrane potential dye, ACh-evoked depolarization; hits give low values | B-score at 10 µM | hit rate 1.1% among 310,000 | AID 2553;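 active = B-score under library mean minus 3 SD, initial fluorescence not abnormally high, positive integrated signal ratio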;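 note: B-score derived from integrated fluorescence ratio over the kinetic read; more negative B-score means stronger inhibition of depolarization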
TRPC6 act: activators of mouse TRPC6 channel. Q61143. HEK293-TRPC6 membrane potential dye fluorescence; hits give high values. B-score at 10 µM. hit rate 0.13% among 310,000. AID 2550;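 active = B-score of the integrated fluorescence ratio above library mean plus 3 SD, and starting fluorescence ratio within library mean plus 5 SD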;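 note: higher score means more depolarization so channel activation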
TRPC4 block: blocks the mouse TRPC4 cation channel; Q9QUQ5; HEK293 TRPC4beta/mu-opioid, DAMGO-evoked Fluo4 calcium flux; hits give low values; B-score at 10 µM; hit rate 0.39% among 300,000; AID 2247;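 active = B-score over 3 SD under the library average, no early fluorescence shift, positive overall ratio signal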
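Assay system: HEK293 cells with stable TRPC4beta plus mu-opioid receptor expression; Probe or stimulus: DAMGO in two steps, submaximal then maximal; Dosing: single-point compound dosing; Measured by: Fluo4 calcium-dye fluorescence, kinetic read; Read-out basis: B score from integrated Fluo4 fluorescence ratio.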
TRPC4 agonist: TRPC4 (mouse) channel activation; Q9QUQ5; HEK293 TRPC4beta/mu-opioid, Fluo4 calcium fluorescence; hits give high values; B-score at 10 µM; hit rate 0.49% among 310,000;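 active = B-score above 5 SD of library B-scores, and initial fluorescence ratio not above library mean plus 5 SD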;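 note: positive B-score marks a calcium rise read as TRPC4 activation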
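Material: TRPC4beta and mu-opioid receptor HEK293 stable cells | Incubation: 45 min room-temperature Fluo4 loading, 110 s read | Detection: Kinetic Fluo4 calcium fluorescence | Measure: Integrated baseline-normalised fluorescence ratio, converted to per-well B score | Benchmarks: Low control buffer alone, high control maximal DAMGO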
TRPC4 potent: allosteric potentiators of mouse TRPC4 channel | HEK293 TRPC4beta/mu-opioid, DAMGO EC20, Fluo-4 Ca2+ flux; hits give high values | B-score at 10 µM | hit rate 0.42% among 310,000 | AID 2227;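 active = B-score of calcium response area above 5 SD of library B-scores, with initial fluorescence ratio within 5 SD of library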
Kir21 block: Kir2.1 (mouse) channel inhibition | P35561 | HEK293-Kir2.1, FluxOR thallium flux fluorescence; hits give low values | B-score at 10 µM | hit rate 0.85% among 310,000 | AID 1672;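 active = fluorescence ratio B-score at or below minus 3 SD of library scores, with starting-brightness B-score within 2 SD, cut at about -4.2 in these data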;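 note: channel flux triggered by added potassium and thallium sulfate stimulus; B-score of peak minus minimum fluorescence over baseline after thallium stimulus; more negative B-score means stronger Kir2.1 block with less thallium influx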
A number is an active result; – = inactive; · = no result given.

SMILES	TRPC6 inhibitor	TRPC6 act	TRPC4 block	TRPC4 agonist	TRPC4 potent	Kir21 block
Cc1ccc(N2CCN(c3ccc(NCc4nc5ccccc5n4C)cc3)CC2)cc1	–	–	–	122	–	–
CC1CCCCC1NCC#CCOc1ccc(Cl)cc1 (configuration not stated)	–	–	–	–	–	-5.02
CCOC(=O)C1(CCOc2ccccc2)CCN(Cc2ccc3c(c2)OCCO3)CC1	–	–	–	61	–	–
Cc1c(C)n(C(=O)CSc2nncn2C)c2ccccc12	–	–	–	–	–	–
CCOC(=O)c1ccc(Nc2nc(=O)c3cccnc3s2)cc1	–	–	–	–	–	–
COc1ccc(CNC(C)CCc2ccccc2)cc1 (configuration not stated)	–	–	–	–	–	-6.33
CC(Oc1ccc(Cl)cc1Cl)c1nc(-c2ccc(NC(=O)c3cccnc3)cc2)no1 (configuration not stated)	–	–	–	–	–	–
CN(C)CCN(C(=O)c1ccc(S(=O)(=O)N2CCc3ccccc32)cc1)c1nc2ccc(F)cc2s1	–	–	–	–	–	–
CSc1nc(C)c(C(=O)Nc2ccccc2)c(C)c1C#N	–	–	–	–	–	–
O=C(NNC(=S)NC(=O)c1cccc([N+](=O)[O-])c1)c1ccc(Br)cc1	–	–	–	79	–	–
CCN(CC)CCCNC(=O)Cn1cnc2ccc(S(=O)(=O)N3CCC(C)CC3)cc2c1=O	–	–	–	–	12	–
O=C(Nc1ccccc1N1CCN(C(=O)c2ccccc2)CC1)c1ccc(Cl)cc1	–	–	–	–	–	–
CCSc1nc(-c2ccccc2)nc2c1CCCC2	–	–	–	–	–	–
O=C(Nc1cccc2ccccc12)N1CCc2ccccc2C1	–	–	–	–	–	–
c1ccc(CNc2ncnc3ccccc23)cc1	–	–	–	–	–	–
O=C(c1ccc(Cl)cc1)C1CCCN(Cc2cccn2-c2ccccn2)C1 (configuration not stated)	–	–	–	–	–	–
O=c1[nH]c(-[n+]2ccc3ccccc3c2)c(/C=N/N=C(\[O-])c2ccccc2)s1	–	–	-6	–	–	–
C/C(=N\NC(=S)NC(C)C)c1cccc([N+](=O)[O-])c1	–	–	–	–	–	–
CCSc1nsc(NC(=O)Nc2ccccc2F)n1	–	–	–	–	–	–
CN(C)c1ccc(Nc2nc(N)c([N+](=O)[O-])c(N3CCOCC3)n2)cc1	–	–	–	–	–	–
O=C1/C(=C/c2ccc([N+](=O)[O-])cc2)C=C(c2ccccc2)N1c1ccccc1	–	–	–	–	–	–
Cc1ccc(C2=NC(C(F)(F)F)(C(F)(F)F)c3c(n(-c4ccc(F)cc4)c(=O)[nH]c3=O)N2)cc1	–	–	–	–	12	–
C/C(=N\NC(=O)C(O)c1ccccc1)c1ccc(Cl)cc1 (configuration not stated)	–	–	–	–	–	–
CC1(C(=O)OCc2cc(=O)n3cc(Br)ccc3n2)CC1(Cl)Cl (configuration not stated)	–	–	–	–	15	–
CCc1cccc(C)c1NC(=S)NCc1ccccc1	–	–	–	–	–	–
SMILES	TRPC6 inhibitor	TRPC6 act	TRPC4 block	TRPC4 agonist	TRPC4 potent	Kir21 block
O=C(Nc1ccccc1)c1ccccc1Oc1ccc(C(F)(F)F)cc1[N+](=O)[O-]	–	–	–	–	–	–
CCSc1ncccc1-c1nc2ccccc2[nH]1	–	–	-7	–	–	–
CN(Cc1cccc(F)c1)C(=O)C(c1ccccc1)c1ccccc1	–	–	–	–	–	–
CN(C)CCOc1ccc(C(C)(C)c2ccccc2)cc1	–	–	–	–	–	–
COc1ccccc1OCCCCN1CCN(C(c2ccccc2)c2ccccc2)CC1	–	–	–	–	–	–
COc1ccc(CC(=O)NCC2CCCN(Cc3cccc(C(F)(F)F)c3)C2)cc1 (configuration not stated)	–	–	–	–	–	–
Cc1c(NC(=O)C(C)Sc2ccccc2)c(=O)n(-c2ccccc2)n1C (configuration not stated)	–	–	–	–	–	–
CCOC(=O)Nc1c(O)ccc2oc(C)c(-c3ccccc3)c12	–	–	–	–	–	-15
CC(C)Oc1ccccc1C1CC(=O)Nc2cc3c(cc21)OCCO3 (configuration not stated)	–	–	–	–	82	–
O=S(=O)(c1ccc(-n2cnnn2)cc1)N1CCC(N2CCCCC2)CC1	–	–	–	–	12	–
OC(COc1ccc2cc(Br)ccc2c1)CN1CCCC1 (configuration not stated)	–	–	–	–	–	-6.8
COc1ccc(CN2CCC(C(=O)c3ccc(Cl)cc3)CC2)cc1	–	–	–	–	–	-9.8
C/C(N)=C(/C#N)C(=O)COC(=O)C1CCC(C(C)(C)C)CC1 (configuration not stated)	–	–	–	–	–	-11.4
COc1cccc(CN2CCNC(=O)C2CC(=O)N(C)C2CCCCC2)c1OC (configuration not stated)	–	–	–	–	–	–
Cc1csc2nc(O)c(C(=O)NCCCN3CCCC3=O)c(=O)n12	–	–	–	–	–	–
Cc1ccc(NC(=O)c2sc3nc(C)nc(N4CCN(c5ccccn5)CC4)c3c2C)c(C)c1	–	–	–	–	–	–
CCOC(=O)C1(CCc2ccccc2)CCN(Cc2ccn[nH]2)CC1	–	–	-6	–	–	–
S=C(NCCCN1CCOCC1)N1CCOCC1	–	–	–	–	–	–
COc1ccc(CN(Cc2ccccn2)C(=O)CN2C(=O)COc3ccccc32)cc1	–	–	–	–	–	–
COc1ccc(-n2cc(CN(C)C(C)c3ccncn3)c(-c3cccc(F)c3)n2)cc1 (configuration not stated)	–	–	-8	–	–	–
C=CCn1c(CSCc2ccc(Cl)cc2)nnc1SCC(=O)NCc1ccccc1	–	–	–	–	–	-4.8
CCc1ccccc1NC(=O)CCS(=O)(=O)c1ccc(C)cc1	–	–	–	–	–	–
C=C1C(=O)C=C2CN(C(=O)c3ccccc3)[C@@](Cc3ccc(F)cc3)(C(=O)OC)[C@@H]12	–	–	–	–	–	-4.5
CCn1c(=O)c2sccc2n2c(CCCC(=O)NC3CCN(Cc4ccccc4)CC3)nnc12	–	–	–	–	14	–
CCCCC(=O)NNC(=S)NC(=O)c1ccc([N+](=O)[O-])cc1	–	–	–	–	–	–
CN(C)CC(=O)N1c2ccccc2Sc2ccc(Cl)cc21	–	–	–	–	–	–
CCN(CC)CCOC(=O)C(Cc1ccco1)Cc1cccc2ccccc12 (configuration not stated)	–	–	–	–	–	-7.5
O=S(=O)(NCc1cc(-c2ccccc2Cl)no1)c1ccc(Cl)cc1	–	–	–	–	10	–

High-throughput results (PubChem)
